In brackets after ≈: the same amount, converted by molar mass. One block for each compound: values may come before it.
Assays:
[1] = Half life of the compound at pH 1 at 37 degC by solution stability test; type: physicochemical; conditions: buffer
Procedure, shortened: (§1)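 Chemical stability in aqueous solution at 37 °C, at pH 1.0 or pH 7.4. Half-life determined for each condition, in hours.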

[2] = Half life of the compound at pH 7.4 at 37 degC by solution stability test; type: physicochemical; conditions: buffer; procedure, shortened: as §1
[3] = Aqueous solubility of the compound at pH 6.5; type: physicochemical
[4] = Aqueous solubility of the compound at pH 1; type: physicochemical
[5] = Aqueous solubility of the compound at pH 4.6; type: physicochemical
Rattus norvegicus [6] = assay: Tmax in rat assessed as parent compound BMS-582949 at 142 mg/kg, po administered in 0.75% methocel vehicle as suspension; type: ADME, organism-based; set-up: dose 142 mg/kg, route oral; conditions: in vivo
Procedure, shortened: (§2)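 Oral dosing to rats as a methocel suspension. Prodrug given at 142 mpk (equivalent to 100 mpk of parent); parent given at 100 mpk. Parent drug measured in plasma over 24 h, giving Cmax, Tmax and AUC0–24h. The prodrug itself was also monitored in plasma.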

Rattus norvegicus [7] = assay: Cmax in rat assessed as parent compound BMS-582949 at 14.2 mg/kg, po administered in 1:1 PEG 300/water as vehicle; type: ADME, organism-based; set-up: dose 14.2 mg/kg, route oral; conditions: in vivo
Procedure, shortened: (§3)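 Oral dosing to rats as a solution in 1:1 PEG 300/water. Prodrug given at 14.2 mpk (equivalent to 10 mpk of parent); parent given at 10 mpk. Plasma levels of the parent drug measured over 24 h, giving Cmax, Tmax and AUC0–24h. The prodrug itself was also monitored in plasma.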

Rattus norvegicus [8] = assay: AUC (0 to 24 hrs) in rat assessed as parent compound BMS-582949 at 142 mg/kg, po administered in 0.75% methocel vehicle as suspension; type: ADME, organism-based, Plasma; set-up: time < 24 hr, dose 142 mg/kg, route oral; conditions: in vivo; procedure, shortened: as §2
Rattus norvegicus [9] = assay: AUC (0 to 24 hrs) in rat assessed as parent compound BMS-582949 at 14.2 mg/kg, po administered in 1:1 PEG 300/water as vehicle; type: ADME, organism-based, Plasma; set-up: time < 24 hr, dose 14.2 mg/kg, route oral; conditions: in vivo; procedure, shortened: as §3
[10] = Aqueous solubility of the compound at pH 3.1; type: physicochemical
Rattus norvegicus [11] = assay: Tmax in rat assessed as parent compound BMS-582949 at 14.2 mg/kg, po administered in 1:1 PEG 300/water as vehicle; type: ADME, organism-based; set-up: dose 14.2 mg/kg, route oral; conditions: in vivo; procedure, shortened: as §3
Rattus norvegicus [12] = assay: Cmax in rat assessed as parent compound BMS-582949 at 142 mg/kg, po administered in 0.75% methocel vehicle as suspension; type: ADME, organism-based; set-up: dose 142 mg/kg, route oral; conditions: in vivo; procedure, shortened: as §2
[13] = Half life of the compound at pH 7.5 at 25 degC by solution stability test; type: physicochemical; conditions: buffer
[14] = Cmax in rat at 10 mg/kg, po administered with 1:1 PEG 300/water as vehicle; type: ADME, organism-based; set-up: dose 10 mg/kg, route oral; conditions: in vivo; procedure, shortened: as §3
[15] = Cmax in rat at 100 mg/kg, po administered in 0.75% methocel vehicle as suspension; type: ADME, organism-based; set-up: dose 100 mg/kg, route oral; conditions: in vivo; procedure, shortened: as §2
[16] = Tmax in rat at 10 mg/kg, po administered with 1:1 PEG 300/water as vehicle; type: ADME, organism-based; set-up: dose 10 mg/kg, route oral; conditions: in vivo; procedure, shortened: as §3
[17] = AUC (0 to 24 hrs) in rat at 10 mg/kg, po administered with 1:1 PEG 300/water as vehicle; type: ADME, organism-based; set-up: time < 24 hr, dose 10 mg/kg, route oral; conditions: plasma; procedure, shortened: as §3
[18] = Tmax in rat at 100 mg/kg, po administered in 0.75% methocel vehicle as suspension; type: ADME, organism-based; set-up: dose 100 mg/kg, route oral; conditions: in vivo; procedure, shortened: as §2
[19] = AUC (0 to 24 hrs) in rat at 100 mg/kg, po administered in 0.75% methocel vehicle as suspension; type: ADME, organism-based; set-up: time < 24 hr, dose 100 mg/kg, route oral; conditions: plasma; procedure, shortened: as §2

Structure (SMILES): CCCNC(=O)c1cn2ncnc(Nc3cc(C(=O)N(C(=O)OCOC(=O)/C=C/C(=O)O)C4CC4)ccc3C)c2c1C
half-life [1]: 34.5 h
half-life [2]: 21.8 h
solubility [3]: 1570 µg/mL (≈ 2710 µM)
solubility [4]: 166 µg/mL (≈ 287 µM)

Structure (SMILES): CCCN(C(=O)OCOC(=O)/C=C/C(=O)O)C(=O)c1cn2ncnc(Nc3cc(C(=O)NC4CC4)ccc3C)c2c1C
solubility [5]: 367 µg/mL (≈ 634 µM)
Tmax (Rattus norvegicus [6]): 6 h
Cmax (Rattus norvegicus [7]): 4.6 µM
half-life [1]: 79.4 h
AUC (Rattus norvegicus [8]): 213.9 µM·h
AUC (Rattus norvegicus [9]): 52 µM·h
solubility [10]: 105 µg/mL (≈ 181 µM)
half-life [2]: 38.5 h
solubility [3]: 883 µg/mL (≈ 1530 µM)
solubility [4]: 1180 µg/mL (≈ 2040 µM)
Tmax (Rattus norvegicus [11]): 4 h
Cmax (Rattus norvegicus [12]): 21.1 µM

Structure (SMILES): CCCN(C(=O)OCOP(=O)(O)O)C(=O)c1cn2ncnc(Nc3cc(C(=O)NC4CC4)ccc3C)c2c1C
half-life [1]: 26.8 h
half-life [2]: < 0.25 h

Structure (SMILES): CCCNC(=O)c1cn2ncnc(Nc3cc(C(=O)N(C(=O)OCOP(=O)(O)O)C4CC4)ccc3C)c2c1C
half-life [1]: 20.5 h
half-life [2]: < 0.25 h

Structure (SMILES): O=C(OCOP(=O)(O)O)OC1Cc2ccccc2C1
half-life [13]: 0.967 h

Structure (SMILES): CCCNC(=O)c1cn2ncnc(Nc3cc(C(=O)N(C(=O)OCOC(=O)[C@H](C)N)C4CC4)ccc3C)c2c1C.Cl
half-life [1]: 3 h
half-life [2]: < 0.25 h

Structure (SMILES): CCCNC(=O)c1cn2ncnc(Nc3cc(C(=O)NC4CC4)ccc3C)c2c1C [BMS-582949]
Cmax [14]: 6.5 µM
Cmax [15]: 0.8 µM
Tmax [16]: 1 h
AUC(0-t) at 24 h [17]: 53.3 µM·h
Tmax [18]: 1.7 h
AUC(0-t) at 24 h [19]: 5.6 µM·h

Next, values leading:

half-life [1]: 8.5 h
half-life [2]: < 0.25 h
Structure (SMILES): CCCNC(=O)c1cn2ncnc(N(C(=O)OCOP(=O)(O)O)c3cc(C(=O)NC4CC4)ccc3C)c2c1C

half-life [13]: 1150 h
Structure (SMILES): COc1ccc(CCNC(=O)OCOP(=O)(O)O)cc1OC

half-life [1]: 129 h
half-life [2]: 14.6 h
solubility [3]: 1150 µg/mL (≈ 1990 µM)
solubility [4]: 8 µg/mL (≈ 13.8 µM)
Structure (SMILES): CCCNC(=O)c1cn2ncnc(N(C(=O)OCOC(=O)/C=C/C(=O)O)c3cc(C(=O)NC4CC4)ccc3C)c2c1C

half-life [1]: 3.2 h
half-life [2]: < 0.25 h
Structure (SMILES): CCCNC(=O)c1cn2ncnc(N(C(=O)OCOC(=O)[C@H](C)N)c3cc(C(=O)NC4CC4)ccc3C)c2c1C.Cl.Cl

half-life [1]: 3.2 h
half-life [2]: < 0.25 h
Structure (SMILES): CCCN(C(=O)OCOC(=O)[C@H](C)N)C(=O)c1cn2ncnc(Nc3cc(C(=O)NC4CC4)ccc3C)c2c1C.Cl.Cl

From ChEMBL document CHEMBL2384922, “Synthesis and evaluation of carbamoylmethylene linked prodrugs of BMS-582949, a clinical p38α inhibitor” (Bioorg Med Chem Lett, 2013)
